SMILES strings stand for the structures. Activity calls are given as the source filed them. The calls are words filed in the database; no cut-off is given here.

Chain of Hepatocyte growth factor receptor (P08581 whole entry): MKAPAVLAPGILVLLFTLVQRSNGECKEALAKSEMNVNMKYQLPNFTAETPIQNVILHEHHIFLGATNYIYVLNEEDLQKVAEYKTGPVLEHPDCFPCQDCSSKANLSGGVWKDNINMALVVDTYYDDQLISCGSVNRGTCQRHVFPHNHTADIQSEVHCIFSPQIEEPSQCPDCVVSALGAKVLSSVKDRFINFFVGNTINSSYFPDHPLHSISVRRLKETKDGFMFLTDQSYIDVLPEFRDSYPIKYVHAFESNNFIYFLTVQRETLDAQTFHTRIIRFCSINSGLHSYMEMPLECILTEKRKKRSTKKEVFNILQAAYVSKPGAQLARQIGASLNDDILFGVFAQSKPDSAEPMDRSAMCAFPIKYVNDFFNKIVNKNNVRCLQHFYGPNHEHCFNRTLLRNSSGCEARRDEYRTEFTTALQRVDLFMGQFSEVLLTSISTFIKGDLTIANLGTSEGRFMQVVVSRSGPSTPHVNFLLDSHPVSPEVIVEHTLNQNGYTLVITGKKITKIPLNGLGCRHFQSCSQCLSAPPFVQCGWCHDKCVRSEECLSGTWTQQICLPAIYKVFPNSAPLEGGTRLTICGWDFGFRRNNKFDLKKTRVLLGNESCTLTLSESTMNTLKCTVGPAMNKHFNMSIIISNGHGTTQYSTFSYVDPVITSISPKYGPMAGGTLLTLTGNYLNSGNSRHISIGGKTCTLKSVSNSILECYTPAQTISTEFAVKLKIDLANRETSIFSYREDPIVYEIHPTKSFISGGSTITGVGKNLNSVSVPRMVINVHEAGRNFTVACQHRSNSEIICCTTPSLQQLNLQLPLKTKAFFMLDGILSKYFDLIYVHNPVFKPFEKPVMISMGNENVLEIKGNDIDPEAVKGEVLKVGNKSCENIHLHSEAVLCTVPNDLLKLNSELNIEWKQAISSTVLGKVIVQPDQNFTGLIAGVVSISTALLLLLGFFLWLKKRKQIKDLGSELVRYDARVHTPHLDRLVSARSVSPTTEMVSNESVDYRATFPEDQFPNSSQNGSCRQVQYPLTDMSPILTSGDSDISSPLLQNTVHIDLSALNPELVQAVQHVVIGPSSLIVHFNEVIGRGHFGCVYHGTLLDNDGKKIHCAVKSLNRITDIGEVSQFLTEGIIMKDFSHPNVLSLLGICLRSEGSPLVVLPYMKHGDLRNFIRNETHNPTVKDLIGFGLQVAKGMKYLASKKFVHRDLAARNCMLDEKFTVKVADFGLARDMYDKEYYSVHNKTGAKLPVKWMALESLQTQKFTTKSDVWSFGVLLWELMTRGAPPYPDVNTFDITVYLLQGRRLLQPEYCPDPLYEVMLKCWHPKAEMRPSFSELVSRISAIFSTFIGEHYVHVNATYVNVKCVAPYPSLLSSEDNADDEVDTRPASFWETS

One experiment relates to A549. Briefly: Potency index, ratio of golvatinib IC50 to test compound IC50 for antiproliferative activity against human A549 cells. Type of experiment: functional.
Details: not given
In the case of `Cc1cc(=O)n(-c2ccccc2OC(F)(F)F)nc1C(=O)Nc1ccc(Oc2ccnc(C(=O)NCCCN3CCOCC3)c2)cc1`, the “Ratio IC50” value was 2.6 - 6.95.

The test system of another experiment is MCF7. Briefly: Potency index, ratio of golvatinib IC50 to test compound IC50 for antiproliferative activity against human MCF7 cells. In kind it is functional.
Details: not given
With `Cc1cc(=O)n(-c2ccccc2OC(F)(F)F)nc1C(=O)Nc1ccc(Oc2ccnc(C(=O)NCCCN3CCOCC3)c2)cc1`, the “Ratio IC50” value is 2.6 - 6.95.

The next experiment has as its system HeLa. Briefly: Induction of apoptosis in human HeLa cells after 12 hrs by acridine orange staining based assay. Type of experiment: functional, cell-based.
Details: not given
The method in brief:
(§1)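 HeLa cells were treated at 1 and 5 µg/L for 12 h, then stained with acridine orange. Morphology was compared with untreated control cells, scoring cytoplasmic contraction, membrane swelling and apoptotic bodies.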
On to `Cc1cc(=O)n(-c2ccccc2OC(F)(F)F)nc1C(=O)Nc1ccc(Oc2ccnc(C(=O)NCCCN3CCOCC3)c2)cc1`, for which the Activity entry was “Dose-dependent effect”.

The test system of another experiment is HeLa. Description: Induction of apoptosis in human HeLa cells assessed as membrane swelling at 1 to 5 ug/L after 12 hrs by acridine orange staining based assay. In kind it is functional, cell-based.
Details: not given
The method in brief: as §1
As for `Cc1cc(=O)n(-c2ccccc2OC(F)(F)F)nc1C(=O)Nc1ccc(Oc2ccnc(C(=O)NCCCN3CCOCC3)c2)cc1`, the result was Active.

The test system of a further experiment is HeLa. Description: Potency index, ratio of golvatinib IC50 to test compound IC50 for antiproliferative activity against human HeLa cells. Type of experiment: functional.
Details: not given
Regarding `Cc1cc(=O)n(-c2ccccc2OC(F)(F)F)nc1C(=O)Nc1ccc(Oc2ccnc(C(=O)NCCCN3CCOCC3)c2)cc1`, the “Ratio IC50” value is listed as 2.6 - 6.95.

A further experiment concerns MCF7. Briefly: Antiproliferative activity against human MCF7 cells assessed as reduction in cell viability after 72 hrs by MTT assay. In kind it is functional, cell-based. The note with it: Homo sapiens, MCF7, 72 h; read-out: IC50. In outline: (§2)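 Cells grown in DMEM/1640 with 10% FBS, seeded at about 4×10^3 per well and held 24 h at 37 °C, 5% CO2. Compounds diluted in medium or DMSO were added for 72 h, then MTT ([…]) was added for 3.5 h at 37 °C. Formazan was dissolved in DMSO and read at 492 nm against 630 nm. Triplicate wells, three runs, IC50 calculated.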
On the technique in general: Tetrazolium assays rely on reduction of a dye to a coloured formazan, in cell work by metabolically active cells.
On to `CNC(=O)c1cc(Oc2ccc(NC(=O)c3nn(-c4ccccc4Cl)c(=O)cc3C)cc2F)ccn1`, for which the IC50 amounted to 136 µM.
Regarding `Cc1cc(=O)n(-c2ccc(Br)cc2F)nc1C(=O)Nc1ccc(Oc2ccnc(C(=O)NCCc3cccs3)c2)cc1`, the IC50 was found to be 969 µM.
As for `CCCNC(=O)c1cc(Oc2ccc(NC(=O)c3nn(-c4ccc(C)cc4)c(=O)cc3C)cc2F)ccn1`, the IC50 turned out to be 34.6 µM.
Consider `CCCNC(=O)c1cc(Oc2ccc(NC(=O)c3nn(-c4cccc(C(F)(F)F)c4)c(=O)cc3C)cc2F)ccn1`, for which the IC50 was determined as 30 µM.
Same read-out and setting: the figure for `CCNC(=O)c1cc(Oc2ccc(NC(=O)c3nn(-c4ccc(Br)cc4F)c(=O)cc3C)cc2)ccn1` is 35.1 µM.
For `CCNC(=O)c1cc(Oc2ccc(NC(=O)c3nn(-c4ccccc4OC(F)(F)F)c(=O)cc3C)cc2)ccn1`, the IC50 came to 15.5 µM.
For `CNC(=O)c1cc(Oc2ccc(NC(=O)c3nn(-c4cccc(C(F)(F)F)c4)c(=O)cc3C)cc2F)ccn1`, the IC50 came out at 45.8 µM.
Consider `Cc1ccc(-n2nc(C(=O)Nc3ccc(Oc4ccnc(C(=O)NCCCN5CCOCC5)c4)cc3)c(C)cc2=O)cc1`, for which the IC50 was 3.57 µM.
Same read-out and setting: as for `Cc1cc(=O)n(-c2ccc(Br)cc2F)nc1C(=O)Nc1ccc(Oc2ccnc(C(=O)NCCCN3CCOCC3)c2)cc1`, the figure is 8.23 µM.
Take `CCCNC(=O)c1cc(Oc2ccc(NC(=O)c3nn(-c4ccccc4OC(F)(F)F)c(=O)cc3C)cc2F)ccn1`: the IC50 was found to be 7.42 µM.
As to `CN1CCN(C2CCN(C(=O)Nc3cc(Oc4ccc(NC(=O)C5(C(=O)Nc6ccc(F)cc6)CC5)c(F)c4)ccn3)CC2)CC1` [GOLVATINIB], the IC50 was determined as 20.6 µM.
Take `Cc1cc(=O)n(-c2ccccc2OC(F)(F)F)nc1C(=O)Nc1ccc(Oc2ccnc(C(=O)NCCCN3CCOCC3)c2)cc1`: the IC50 is 2.59 µM.

The next experiment concerns HeLa. Briefly: Antiproliferative activity against human HeLa cells assessed as reduction in cell viability after 72 hrs by MTT assay. In kind it is functional, cell-based.
Details: not given
In outline: as §2
On to `Cc1cc(=O)n(-c2ccccc2OC(F)(F)F)nc1C(=O)Nc1ccc(Oc2ccnc(C(=O)NCCCN3CCOCC3)c2)cc1`, for which the Activity result was “Dose-dependent effect”.

The experiment is the same for the next values; noted with them: Homo sapiens, HeLa, 72 h; read-out: IC50.
Regarding `CNC(=O)c1cc(Oc2ccc(NC(=O)c3nn(-c4ccccc4Cl)c(=O)cc3C)cc2F)ccn1`, the IC50 was determined as 9.87 µM.
For the molecule `Cc1cc(=O)n(-c2ccc(Br)cc2F)nc1C(=O)Nc1ccc(Oc2ccnc(C(=O)NCCc3cccs3)c2)cc1`, the IC50 was 387 µM.
With `CCCNC(=O)c1cc(Oc2ccc(NC(=O)c3nn(-c4ccc(C)cc4)c(=O)cc3C)cc2F)ccn1`, the IC50 is 14.2 µM.
As for `CCCNC(=O)c1cc(Oc2ccc(NC(=O)c3nn(-c4cccc(C(F)(F)F)c4)c(=O)cc3C)cc2F)ccn1`, the IC50 amounted to 8 µM.
With `CCNC(=O)c1cc(Oc2ccc(NC(=O)c3nn(-c4ccccc4OC(F)(F)F)c(=O)cc3C)cc2)ccn1`, the IC50 is 3.99 µM.
On to `CNC(=O)c1cc(Oc2ccc(NC(=O)c3nn(-c4cccc(C(F)(F)F)c4)c(=O)cc3C)cc2F)ccn1`, for which the IC50 stood at 11.8 µM.
With `Cc1ccc(-n2nc(C(=O)Nc3ccc(Oc4ccnc(C(=O)NCCCN5CCOCC5)c4)cc3)c(C)cc2=O)cc1`, the IC50 turned out to be 1.92 µM.
With `Cc1cc(=O)n(-c2ccc(Br)cc2F)nc1C(=O)Nc1ccc(Oc2ccnc(C(=O)NCCCN3CCOCC3)c2)cc1`, the IC50 came out at 4.25 µM.
On to `CCCNC(=O)c1cc(Oc2ccc(NC(=O)c3nn(-c4ccccc4OC(F)(F)F)c(=O)cc3C)cc2F)ccn1`, for which the IC50 came out at 3.69 µM.
Still for that read-out and setting: as for `CN1CCN(C2CCN(C(=O)Nc3cc(Oc4ccc(NC(=O)C5(C(=O)Nc6ccc(F)cc6)CC5)c(F)c4)ccn3)CC2)CC1` [GOLVATINIB], the figure is 4.14 µM.
Still for that read-out and setting: the figure for `Cc1cc(=O)n(-c2ccccc2OC(F)(F)F)nc1C(=O)Nc1ccc(Oc2ccnc(C(=O)NCCCN3CCOCC3)c2)cc1` is 1.15 µM.

The same experiment, now with this note: hela.
Regarding `CCNC(=O)c1cc(Oc2ccc(NC(=O)c3nn(-c4ccc(Br)cc4F)c(=O)cc3C)cc2)ccn1`, the IC50 entry was “Not Active”.

The next experiment has as its target Hepatocyte growth factor receptor (Homo sapiens, UniProt P08581). Briefly: Inhibition of cMET (unknown origin) using FAM-labeled peptide as substrate pre-incubated for 5 to 10 mins followed by substrate addition and measured after 30 to 60 mins by mobility shift assay.
Details: not given
For `Cc1ccc(-n2nc(C(=O)Nc3ccc(Oc4ccnc(C(=O)NCCCN5CCOCC5)c4)cc3)c(C)cc2=O)cc1`, the IC50 was more than 10 µM.
Take `Cc1cc(=O)n(-c2ccc(Br)cc2F)nc1C(=O)Nc1ccc(Oc2ccnc(C(=O)NCCCN3CCOCC3)c2)cc1`: the IC50 is more than 10 µM.
Consider `Cc1cc(=O)n(-c2ccccc2OC(F)(F)F)nc1C(=O)Nc1ccc(Oc2ccnc(C(=O)NCCCN3CCOCC3)c2)cc1`, for which the half-maximal inhibitory concentration (IC50) worked out at 0.807 µM.

For another experiment, the system named is HeLa. Description: Induction of apoptosis in human HeLa cells assessed as cytoplasmic contraction at 1 to 5 ug/L after 12 hrs by acridine orange staining based assay. In kind it is functional, cell-based.
Details: not given
In outline: as §1
Take `Cc1cc(=O)n(-c2ccccc2OC(F)(F)F)nc1C(=O)Nc1ccc(Oc2ccnc(C(=O)NCCCN3CCOCC3)c2)cc1`: the result was Active.

The next experiment has as its system A549. Description: Antiproliferative activity against human A549 cells assessed as reduction in cell viability after 72 hrs by MTT assay. The note with it: A549, 72 h. Type of experiment: functional, cell-based. In outline:
as §2
On to `CNC(=O)c1cc(Oc2ccc(NC(=O)c3nn(-c4ccccc4Cl)c(=O)cc3C)cc2F)ccn1`, for which the IC50 came out at 11.8 µM.
Same read-out and setting: the figure for `Cc1cc(=O)n(-c2ccc(Br)cc2F)nc1C(=O)Nc1ccc(Oc2ccnc(C(=O)NCCc3cccs3)c2)cc1` is 585 µM; for `CCCNC(=O)c1cc(Oc2ccc(NC(=O)c3nn(-c4ccc(C)cc4)c(=O)cc3C)cc2F)ccn1` it is 18 µM; for `CCCNC(=O)c1cc(Oc2ccc(NC(=O)c3nn(-c4cccc(C(F)(F)F)c4)c(=O)cc3C)cc2F)ccn1` it is 9.24 µM.
On to `CCNC(=O)c1cc(Oc2ccc(NC(=O)c3nn(-c4ccc(Br)cc4F)c(=O)cc3C)cc2)ccn1`, for which the IC50 worked out at 34.5 µM.
For `CCNC(=O)c1cc(Oc2ccc(NC(=O)c3nn(-c4ccccc4OC(F)(F)F)c(=O)cc3C)cc2)ccn1`, the IC50 worked out at 5.28 µM.
Still for that read-out and setting: the figure for `CNC(=O)c1cc(Oc2ccc(NC(=O)c3nn(-c4cccc(C(F)(F)F)c4)c(=O)cc3C)cc2F)ccn1` is 10.2 µM; for `Cc1ccc(-n2nc(C(=O)Nc3ccc(Oc4ccnc(C(=O)NCCCN5CCOCC5)c4)cc3)c(C)cc2=O)cc1` it is 2.94 µM; for `Cc1cc(=O)n(-c2ccc(Br)cc2F)nc1C(=O)Nc1ccc(Oc2ccnc(C(=O)NCCCN3CCOCC3)c2)cc1` it is 6.83 µM.
`CCCNC(=O)c1cc(Oc2ccc(NC(=O)c3nn(-c4ccccc4OC(F)(F)F)c(=O)cc3C)cc2F)ccn1`: the IC50 was found to be 4.22 µM.
For `CN1CCN(C2CCN(C(=O)Nc3cc(Oc4ccc(NC(=O)C5(C(=O)Nc6ccc(F)cc6)CC5)c(F)c4)ccn3)CC2)CC1` [GOLVATINIB], the IC50 came to 6.89 µM.
As to `Cc1cc(=O)n(-c2ccccc2OC(F)(F)F)nc1C(=O)Nc1ccc(Oc2ccnc(C(=O)NCCCN3CCOCC3)c2)cc1`, the IC50 stood at 1.03 µM.

The next experiment deals with HeLa. Briefly: Induction of apoptosis in human HeLa cells assessed as increase in apoptotic bodies at 1 to 5 ug/L after 12 hrs by acridine orange staining based assay.
Details: not given
Type of experiment: functional, cell-based. The method in brief:
as §1
On to `Cc1cc(=O)n(-c2ccccc2OC(F)(F)F)nc1C(=O)Nc1ccc(Oc2ccnc(C(=O)NCCCN3CCOCC3)c2)cc1`, for which the result was Active.

The next experiment deals with HeLa. Briefly: Antiproliferative activity against human HeLa cells assessed as inhibition of cell proliferation at 1.23 umol/L after 72 hrs by MTT assay relative to control. In kind it is functional.
Details: not given
The method in brief: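 Cells were cultured in medium with 10% FBS and seeded near 4×10^3 per well, 24 h before dosing. MTT (5 µg/mL) was added for 3.5 h at 37 °C, formazan dissolved in DMSO, and absorbance read at 492/630 nm.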
Consider `CN1CCN(C2CCN(C(=O)Nc3cc(Oc4ccc(NC(=O)C5(C(=O)Nc6ccc(F)cc6)CC5)c(F)c4)ccn3)CC2)CC1` [GOLVATINIB], for which the inhibition at 1.23 µM came to 20%.
As to `Cc1cc(=O)n(-c2ccccc2OC(F)(F)F)nc1C(=O)Nc1ccc(Oc2ccnc(C(=O)NCCCN3CCOCC3)c2)cc1`, the inhibition at 1.23 µM was more than 50%.

What is called IC50 is the concentration that gives 50% inhibition. Broadly, the inhibition is the change of the read-out against control, counted positive when it falls.

For the origin of these results see ChEMBL document CHEMBL4627334, “Design, synthesis and biological evaluation of 4-(pyridin-4-yloxy)benzamide derivatives bearing a 5-methylpyridazin-3(2H)-one fragment” (Bioorg Med Chem Lett, 2020).
